The test system of one assay is SR. The assay is described as follows: In vitro cytotoxicity against human leukemia SR cancer cell line. The assay is classed as functional.
A further assay deals with MCF7. The assay can be described thus: In vitro anticancer activity was evaluated for the percentage growth of human breast MCF-7 cell line. Format: functional. The gist of the method: (§1)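 Each cell line received a single dose of 10^-4 M, and the read-out was percentage growth.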
The subject of assay [1] is SF-268. The assay is described as follows: In vitro anticancer activity was evaluated for the percentage growth of human (CNS) SF-268 cell line. The assay is classed as functional. The gist of the method:
as §1

The test system of a further assay is NCI-H522. The assay is described as follows: In vitro cytotoxicity against human non-small cell lung NCI-H522 cancer cell line. The assay is classed as functional.
For another assay, the system named is NCI-H460. The assay can be described thus: In vitro anticancer activity was evaluated for the percentage growth of human lung NCI-H460 cell line. The assay is classed as functional. The gist of the method:
as §1

The subject of assay [2] is SF-268. The assay is described as follows: In vitro cytotoxicity against human CNS SF-268 cancer cell line. Format: functional.
Assay [3] relates to Nucleic Acid. The assay is described as follows: DNA binding ability by thermal denaturation studies using calf thymus DNA after incubation at 37 degree C for 36 hour. The assay is classed as nucleic-acid assay. The conditions noted are these: Bos taurus. In outline:
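Calf thymus DNA 100 µM with PBD 20 µM (1:5 [PBD]:[DNA]) in 10 mM sodium phosphate + 1 mM EDTA, pH 7.00, incubated at 37 °C for 0, 18 or 36 h. Thermal melting measured; ΔTm taken relative to CT-DNA alone, whose Tm is the mean of 10 separate determinations.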

Assay [4] concerns Nucleic Acid. The assay is described as follows: DNA binding ability by thermal denaturation studies using calf thymus DNA after incubation at 37 degree C for 18 hour. The following applies: Bos taurus. Format: nucleic-acid assay.
The test system of assay [5] is Nucleic Acid. The assay is described as follows: DNA binding ability by thermal denaturation studies using calf thymus DNA after incubation at 37 degree C for 0 hour. The assay is classed as nucleic-acid assay. The conditions noted are these: Bos taurus.
The test system of a further assay is CCRF-CEM. The assay is described as follows: In vitro cytotoxicity against human leukemia CCRF-CEM cancer cell line. The assay is classed as functional.
A further assay has as its system SF-295. The assay can be described thus: In vitro cytotoxicity against human CNS SF-295 cancer cell line. The assay is classed as functional.
The next assay relates to UO-31. The assay can be described thus: In vitro cytotoxicity against human renal UO-31 cancer cell line. The assay is classed as functional.
In another assay the test system is Hs-578T. The assay can be described thus: In vitro cytotoxicity against human breast Hs 578.T cancer cell line. Format: functional.
Another assay deals with SW-620. The assay is described as follows: In vitro cytotoxicity against human colon SW-620 cancer cell line. The assay is classed as functional.

The values that follow come from ChEMBL document CHEMBL1146749, “The effect of C2-fluoro group on the biological activity of DC-81 and its dimers” (2004).

SMILES strings stand for the structures.

One may read the GI50 as the concentration at which growth is held to half of that of the control. Read a high GI50 as lower sensitivity of the cells. Usually ΔTm stands for the shift of the melting midpoint relative to a reference. `COc1cc2c(cc1OCCCCCOc1cc3c(cc1OC)C(=O)N1C[C@@H](F)C[C@H]1C=N3)N=C[C@@H]1C[C@H](F)CN1C2=O`: the GI50 with SR, in the assay on NCI-H522, in the assay with SF-268 [2], with CCRF-CEM, in the assay with SF-295 and in the assay with UO-31 was less than 10 nM in each case. Further, the GI50 was less than 10 nM in the assay with Hs-578T and 20 nM with SW-620. The Growth with MCF7, with SF-268 [1] and in the assay with NCI-H460 was 0% each time. Further, the shift in melting temperature (ΔTm) in the assay with Nucleic Acid [3] turned out to be 17.4 °C; in the assay with Nucleic Acid [4] it was 16 °C; with Nucleic Acid [5], 14.2 °C.

As to `COc1cc2c(cc1OCCCOc1cc3c(cc1OC)C(=O)N1C[C@@H](F)C[C@H]1C=N3)N=C[C@@H]1C[C@H](F)CN1C2=O`, the GI50 with SR worked out at 1540 nM; in the assay on NCI-H522, 1880 nM; in the assay with SF-268 [2], 2200 nM; in the assay with SF-295, 1960 nM; in the assay with UO-31 it was 2400 nM; in the assay with SW-620, 4200 nM. Besides, the Growth in the assay on MCF7, in the assay with SF-268 [1] and in the assay with NCI-H460 was 0% each time. Besides, the ΔTm in the assay on Nucleic Acid [3] amounted to 6.16 °C; in the assay on Nucleic Acid [4], 4.9 °C; in the assay on Nucleic Acid [5] it was 3.1 °C.

As for `COc1cc2c(cc1OCCCCOc1cc3c(cc1OC)C(=O)N1C[C@@H](F)C[C@H]1C=N3)N=C[C@@H]1C[C@H](F)CN1C2=O`, the figures for the shift in melting temperature (ΔTm) in the assay with Nucleic Acid [3], with Nucleic Acid [4] and in the assay on Nucleic Acid [5] were 13.8 °C, 12.3 °C and 4.6 °C, respectively.

Consider `COc1cc2c(cc1O)N=C[C@@H]1C[C@H](F)CN1C2=O`, for which the GI50 was found to be 200 nM with SR; 410 nM in the assay with NCI-H522; 350 nM with SF-268 [2]; 300 nM with CCRF-CEM; 320 nM with SF-295; 170 nM in the assay on UO-31. The 50% growth inhibitory concentration (GI50) with Hs-578T came out at 10 nM; with SW-620, 1190 nM. The Growth in the assay with MCF7, in the assay with SF-268 [1] and in the assay on NCI-H460 was 0% in each case. Moreover, the ΔTm amounted to 2.2 °C in the assay with Nucleic Acid [3], 1 °C in the assay with Nucleic Acid [4] and 0.3 °C in the assay with Nucleic Acid [5].

For the compound `COc1cc2c(cc1OCCCOc1cc3c(cc1OC)C(=O)N1CCC[C@H]1C=N3)N=C[C@@H]1CCCN1C2=O`, the ΔTm in the assay with Nucleic Acid [5] stood at 10.2 °C.

As to `COc1cc2c(cc1O)N=C[C@@H]1CCCN1C2=O`, the thermal shift (ΔTm) in the assay on Nucleic Acid [4] came out at 0.7 °C; in the assay with Nucleic Acid [5], 0.3 °C.

With `COc1cc2c(cc1OCc1ccccc1)N=C[C@@H]1C[C@H](F)CN1C2=O`, the 50% growth inhibitory concentration (GI50) in the assay on SR was less than 10 nM; with NCI-H522 it was less than 10 nM; with SF-268 [2], 10 nM; in the assay with CCRF-CEM it was less than 10 nM; in the assay with SF-295, 30 nM; in the assay with UO-31, less than 10 nM. In addition, the GI50 with Hs-578T and in the assay with SW-620 was less than 10 nM throughout. Moreover, the figures for the Growth in the assay on MCF7, in the assay with SF-268 [1] and in the assay on NCI-H460 were 0%, 19% and 1%, respectively. For the same compound, the ΔTm in the assay with Nucleic Acid [3] was determined as 2.5 °C; with Nucleic Acid [4] it was 2 °C; with Nucleic Acid [5], 1.1 °C.

As for `COc1cc2c(cc1O)N=C[C@@H]1C[C@@H](F)CN1C2=O`, the ΔTm worked out at 2.25 °C in the assay with Nucleic Acid [3], 1.5 °C with Nucleic Acid [4] and 0.6 °C in the assay with Nucleic Acid [5].
